Test results taken from ChEMBL document CHEMBL4033622, “Synthesis and the interaction of 2-(1H-pyrazol-4-yl)-1H-imidazo[4,5-f][1,10]phenanthrolines with telomeric DNA as lung cancer inhibitors” (Eur J Med Chem, 2017).
Each block holds one compound with its values, some of them ahead of it. Active and inactive are the calls of the source. No cut-off for these calls is given here.

Assays:
A549 [1] = assay: Cytotoxicity against human A549 cells assessed as cell growth inhibition at 10 uM after 36 hrs by CCK8 assay; assay type: functional, cell-based
MRC5 = assay: Cytotoxicity against human MRC5 cells after 36 hrs by CCK8 assay; assay type: cell-based; settings: MRC5, 36 h
A549 [2] = assay: Cytotoxicity against human A549 cells after 36 hrs by CCK8 assay; assay type: functional, cell-based; settings: A549, 36 h
[3] = Selectivity index, ratio of IC50 for human MRC5 cells to IC50 for human A549 cells; assay type: functional
Homo sapiens [4] = species: Homo sapiens; assay: Binding affinity to human telomeric 26 G-quadruplex DNA assessed as change in melting temperature at drug/DNA ratio of 1:10 by UV spectrophotometry (reference value: 39.34 degC)
A549 [5] = assay: Anti-migratory activity against human A549 cells assessed as […] at 0.05 uM after 48 hrs by wound healing assay relative to control; assay type: functional; settings: A549, 48 h
Method in brief: (§1)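 A549 monolayer seeded at 1 × 10⁵ cells/mL and grown 24 h, then scratched with a pipette tip. Compounds were added and cells kept 48 h in serum-free medium, then photographed. Migration distance was measured against lines fitted to the wound edges, with three points per plate. Inhibition (%) = (1 − D_drug/D_control) × 100. Mean ± SD of three independent experiments in triplicate.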

A549 [6] = assay: Anti-migratory activity against human A549 cells assessed as […] at 0.1 uM after 48 hrs by wound healing assay relative to control; assay type: functional; settings: A549, 48 h; method in brief: as §1
A549 [7] = assay: Anti-migratory activity against human A549 cells assessed as […] at 0.2 uM after 48 hrs by wound healing assay relative to control; assay type: functional; settings: A549, 48 h; method in brief: as §1
Homo sapiens [8] = species: Homo sapiens; assay: Binding affinity to human telomeric 26 G-quadruplex DNA up to 20 uM after 24 hrs by SYBR gold staining based electrophoretic mobility shift assay
Homo sapiens [9] = species: Homo sapiens; assay: Binding affinity to human telomeric 26 G-quadruplex DNA after 24 hrs by SYBR gold staining based electrophoretic mobility shift assay
Homo sapiens [10] = species: Homo sapiens; assay: Binding affinity to human telomeric 26 mutated DNA up to 40 uM after 24 hrs by SYGR gold staining based electrophoretic mobility shift assay
Homo sapiens [11] = species: Homo sapiens; assay: Binding affinity to human telomeric 26 double stranded DNA up to 40 uM after 24 hrs by SYBR gold staining based electrophoretic mobility shift assay
A549 [12] = assay: Cytotoxicity against human A549/ATCC cells after 48 hrs by sulforhodamine B assay; assay type: functional, cell-based; settings: A549, 48 h

SMILES: Cn1cc(-c2nc3c4cccnc4c4ncccc4c3[nH]2)c(-c2ccc(F)cc2)n1
growth inhibition (GI) (A549 [1]): Active

SMILES: Cn1cc(-c2nc3c4cccnc4c4ncccc4c3[nH]2)c(-c2ccc(Cl)cc2)n1
growth inhibition (GI) (A549 [1]): Active

ΔTm (Homo sapiens [4]): 12.4 °C
Activity (Homo sapiens [8]): inactive
SMILES: Fc1ccc(-c2nn(Cc3ccccc3)cc2-c2nc3c4cccnc4c4ncccc4c3[nH]2)cc1
growth inhibition (GI) (A549 [1]): Active
IC50 (MRC5): 3.8 µM
IC50 (A549 [2]): 1.78 µM
Ratio IC50 [3]: 2.13
inhibition of growth at 0.05 µM (A549 [5]): 34.5%
inhibition of growth at 0.1 µM (A549 [6]): 86.6%
inhibition of growth at 0.2 µM (A549 [7]): 93.3%

SMILES: Cc1ccc(-c2nn(-c3ccc([N+](=O)[O-])cc3[N+](=O)[O-])cc2-c2nc3c4cccnc4c4ncccc4c3[nH]2)cc1
growth inhibition (GI) (A549 [1]): Active

SMILES: Fc1ccc(-c2n[nH]cc2-c2nc3c4cccnc4c4ncccc4c3[nH]2)cc1
growth inhibition (GI) (A549 [1]): Active

ΔTm (Homo sapiens [4]): 13.5 °C
Activity (Homo sapiens [8]): inactive
SMILES: Clc1ccc(-c2nn(Cc3ccccc3)cc2-c2nc3c4cccnc4c4ncccc4c3[nH]2)cc1
growth inhibition (GI) (A549 [1]): Active
IC50 (MRC5): 4.17 µM
IC50 (A549 [2]): 2.08 µM
Ratio IC50 [3]: 2
inhibition of growth at 0.05 µM (A549 [5]): 24.7%
inhibition of growth at 0.1 µM (A549 [6]): 54.2%
inhibition of growth at 0.2 µM (A549 [7]): 94.4%

SMILES: Cc1ccc(-c2nn(CCCN(C)C)cc2-c2nc3c4cccnc4c4ncccc4c3[nH]2)cc1
growth inhibition (GI) (A549 [1]): Active

SMILES: O=[N+]([O-])c1ccc(-n2cc(-c3nc4c5cccnc5c5ncccc5c4[nH]3)c(-c3ccc(Cl)cc3)n2)c([N+](=O)[O-])c1
growth inhibition (GI) (A549 [1]): Active

SMILES: Clc1ccc(-c2n[nH]cc2-c2nc3c4cccnc4c4ncccc4c3[nH]2)cc1
growth inhibition (GI) (A549 [1]): Active

SMILES: Brc1ccc(-c2n[nH]cc2-c2nc3c4cccnc4c4ncccc4c3[nH]2)cc1
growth inhibition (GI) (A549 [1]): Active

Activity (Homo sapiens [9]): Dose-dependent effect
Activity (Homo sapiens [10]): inactive
Activity (Homo sapiens [11]): inactive
ΔTm (Homo sapiens [4]): 20.5 °C
Activity (Homo sapiens [8]): Active
SMILES: Brc1ccc(-c2nn(Cc3ccccc3)cc2-c2nc3c4cccnc4c4ncccc4c3[nH]2)cc1
growth inhibition (GI) (A549 [1]): Active
IC50 (MRC5): 3.83 µM
IC50 (A549 [2]): 1.48 µM
Ratio IC50 [3]: 2.58
inhibition of growth at 0.05 µM (A549 [5]): 48.3%
inhibition of growth at 0.1 µM (A549 [6]): 78.8%
inhibition of growth at 0.2 µM (A549 [7]): 98.4%

SMILES: CN(C)CCCn1cc(-c2nc3c4cccnc4c4ncccc4c3[nH]2)c(-c2ccc(Cl)cc2)n1
growth inhibition (GI) (A549 [1]): Active

SMILES: Cn1cc(-c2nc3c4cccnc4c4ncccc4c3[nH]2)c(-c2ccc(Br)cc2)n1
growth inhibition (GI) (A549 [1]): Active

SMILES: Cc1ccc(-c2n[nH]cc2-c2nc3c4cccnc4c4ncccc4c3[nH]2)cc1
growth inhibition (GI) (A549 [1]): Active

SMILES: CN(C)CCCn1cc(-c2nc3c4cccnc4c4ncccc4c3[nH]2)c(-c2ccc(Br)cc2)n1
growth inhibition (GI) (A549 [1]): Active

SMILES: Oc1cn(-c2ccc(Cl)cc2)nc1-c1n[nH]c(=S)n1-c1ccc(F)cc1
GI50 (A549 [12]): 13.2 µM

SMILES: Cc1ccc(-c2nn(C)cc2-c2nc3c4cccnc4c4ncccc4c3[nH]2)cc1
growth inhibition (GI) (A549 [1]): Active

SMILES: O=[N+]([O-])c1ccc(-n2cc(-c3nc4c5cccnc5c5ncccc5c4[nH]3)c(-c3ccc(F)cc3)n2)c([N+](=O)[O-])c1
growth inhibition (GI) (A549 [1]): Active

Activity (Homo sapiens [10]): inactive
Activity (Homo sapiens [11]): inactive
ΔTm (Homo sapiens [4]): 11 °C
Activity (Homo sapiens [8]): inactive
SMILES: Brc1ccc(-c2nc3c4cccnc4c4ncccc4c3[nH]2)cc1
growth inhibition (GI) (A549 [1]): Active
IC50 (MRC5): 6.88 µM
IC50 (A549 [2]): 1.69 µM
Ratio IC50 [3]: 4.07
inhibition of growth at 0.05 µM (A549 [5]): 16.1%
inhibition of growth at 0.1 µM (A549 [6]): 23.7%
inhibition of growth at 0.2 µM (A549 [7]): 56.1%

ΔTm (Homo sapiens [4]): 16.3 °C
Activity (Homo sapiens [8]): inactive
SMILES: Cc1ccc(-c2nn(Cc3ccccc3)cc2-c2nc3c4cccnc4c4ncccc4c3[nH]2)cc1
growth inhibition (GI) (A549 [1]): Active
IC50 (MRC5): 4.76 µM
IC50 (A549 [2]): 2.75 µM
Ratio IC50 [3]: 1.73
inhibition of growth at 0.05 µM (A549 [5]): 16.3%
inhibition of growth at 0.1 µM (A549 [6]): 54.6%
inhibition of growth at 0.2 µM (A549 [7]): 85.8%

SMILES: O=[N+]([O-])c1ccc(-n2cc(-c3nc4c5cccnc5c5ncccc5c4[nH]3)c(-c3ccc(Br)cc3)n2)c([N+](=O)[O-])c1
growth inhibition (GI) (A549 [1]): Active

SMILES: Nc1ccc(-n2cc(-c3nc4c5cccnc5c5ncccc5c4[nH]3)c(-c3ccc(Br)cc3)n2)nn1
growth inhibition (GI) (A549 [1]): Active

SMILES: CN(C)CCCn1cc(-c2nc3c4cccnc4c4ncccc4c3[nH]2)c(-c2ccc(F)cc2)n1
growth inhibition (GI) (A549 [1]): Active
